Measurements: ChEMBL document CHEMBL5104184, “Chemical Toolkit for PARK7: Potent, Selective, and High-Throughput” (J Med Chem, 2022)
Activity calls are given as the source filed them. The calls are words filed in the database; no cut-off is given here.

Key:
[1] = biological target: T1, Parkinson disease protein 7 (Homo sapiens) (UniProt Q99497); assay: Inhibition of PARK7 in human HEK293T cells assessed as reduction in JQ-92 labelled PARK7 band intensity at 0.1 to 50 uM incubated for 1 hr followed by incubation with JQ-92 for 30 mins by fluorescence scanning based analysis; format: cell-based; conditions: dose 0.1-50 µM, time 90.0 min
T1 sequence (whole entry): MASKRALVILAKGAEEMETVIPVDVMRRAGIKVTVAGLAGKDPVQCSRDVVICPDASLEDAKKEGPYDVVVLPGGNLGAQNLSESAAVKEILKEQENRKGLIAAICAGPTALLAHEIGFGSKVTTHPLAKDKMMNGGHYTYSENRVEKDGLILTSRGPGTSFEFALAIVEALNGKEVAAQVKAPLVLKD

[2] = biological target: T1, Parkinson disease protein 7 (Homo sapiens); assay: Inhibition of N-terminal GST-tagged human recombinant PARK7 expressed in Escherichia coli BL21(DE3)Rosetta2 cells using DiFMUAc as substrate at 12.5 to 100 uM preincubated with enzyme for 1 hr followed by substrate addition and measured for 1 hr by DiFMUAc assay based fluorescence analysis; conditions: dose 12.5-100 µM, time 2.0 hrs
Method in brief: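 PARK7 GST fusion was expressed in E. coli BL21(DE3) Rosetta2, purified on glutathione beads, cut with 3C protease and polished by SEC. Enzyme at 0.1 μM final in PBS was preincubated with compound at 100, 37.5 or 12.5 μM final. DiFMUAc was then added at 300 μM final, and fluorescence (ex/em 350/450 nm) was monitored for 1 h. Run in triplicate.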

[3] = biological target: T1, Parkinson disease protein 7 (Homo sapiens); assay: Inhibition of PARK7 in human HEK293T cells assessed as reduction in JQ-92 labelled PARK7 band intensity at 1 uM incubated for 1 hr followed by incubation with JQ-92 for 30 mins by fluorescence scanning based analysis; format: cell-based; conditions: time 90.0 min
[4] = biological target: T1, Parkinson disease protein 7 (Homo sapiens); assay: Inhibition of N-terminal GST-tagged human recombinant PARK7 expressed in Escherichia coli BL21(DE3)Rosetta2 cells using SRK59 as fluorescent probe at 0.5 uM preincubated for 1 hr followed by SRK59 addition for 30 mins by Gel-based competition assay; conditions: time 90.0 min
Method in brief: (§1)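 Recombinant PARK7 and UCHL1 (1 μM each, mixed) or PARK7 alone, in 50 mM Tris-HCl, 150 mM NaCl, 2 mM TCEP, pH 7.5. Treated with compound at 2 μM or a serial dilution for 1 h at 37 °C. Then 8RK59 probe (2 μM final) added for 30 min at 37 °C. Run on SDS-PAGE; remaining labelling read by fluorescence scan.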

[5] = biological target: Ubiquitin carboxyl-terminal hydrolase isozyme L1 (Homo sapiens) (UniProt P09936); assay: Inhibition of UCHL1 (unknown origin) using SRK59 as fluorescent probe at 20 uM preincubated for 1 hr followed by SRK59 addition for 30 mins by Gel-based competition assay; conditions: time 90.0 min; method in brief: as §1
Ubiquitin carboxyl-terminal hydrolase isozyme L1 (Homo sapiens), sequence (P09936 whole entry, looked up): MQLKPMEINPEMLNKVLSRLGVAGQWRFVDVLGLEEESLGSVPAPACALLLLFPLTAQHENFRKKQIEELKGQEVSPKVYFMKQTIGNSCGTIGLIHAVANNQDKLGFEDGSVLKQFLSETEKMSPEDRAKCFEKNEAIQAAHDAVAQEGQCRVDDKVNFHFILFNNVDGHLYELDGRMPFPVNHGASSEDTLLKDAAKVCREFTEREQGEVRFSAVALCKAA

[6] = biological target: T1, Parkinson disease protein 7 (Homo sapiens); assay: Inhibition of PARK7 in human HEK293T cells assessed as reduction in JQ-92 labelled PARK7 band intensity incubated for 1 hr followed by incubation with JQ-92 for 30 mins by fluorescence scanning based analysis; format: cell-based; conditions: dose 0.1-20 µM, time 90.0 min, DDE = dose-dependent effect
[7] = biological target: T1, Parkinson disease protein 7 (Homo sapiens); assay: Inhibition of N-terminal GST-tagged human recombinant PARK7 expressed in Escherichia coli BL21(DE3)Rosetta2 cells using SRK59 as fluorescent probe at 1 to 2 uM preincubated for 1 hr followed by SRK59 addition for 30 mins by Gel-based competition assay; conditions: dose 1-2 µM, time 90.0 min; method in brief: as §1
[8] = biological target: T1, Parkinson disease protein 7 (Homo sapiens); assay: Inhibition of N-terminal GST-tagged human recombinant PARK7 expressed in Escherichia coli BL21(DE3)Rosetta2 cells using SRK59 as fluorescent probe at 2 uM preincubated for 1 hr followed by SRK59 addition for 30 mins by Gel-based competition assay; conditions: time 90.0 min; method in brief: as §1
[9] = biological target: Ubiquitin carboxyl-terminal hydrolase isozyme L1 (Homo sapiens) (UniProt P09936); assay: Inhibition of UCHL1 (unknown origin) using SRK59 as fluorescent probe at 2 uM preincubated for 1 hr followed by SRK59 addition for 30 mins by Gel-based competition assay; conditions: time 90.0 min; method in brief: as §1
[10] = biological target: Ubiquitin carboxyl-terminal hydrolase isozyme L1 (Homo sapiens) (UniProt P09936); assay: Inhibition of UCHL1 in human HEK293T cells assessed as reduction in Rho-Ub-PA-labelled UCHL1 band intensity at 5 uM incubated for 1 hr followed by incubation with Rho-Ub-PA for 30 mins by fluorescence scanning based analysis; format: cell-based; conditions: time 90.0 min
[11] = biological target: T1, Parkinson disease protein 7 (Homo sapiens); assay: Binding affinity to N-terminal GST-tagged human recombinant PARK7 expressed in Escherichia coli BL21(DE3)Rosetta2 cells at 1 uM measured after 1 hr by fluorescence scanning analysis
Method in brief: (§2)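 Purified recombinant PARK7 (GST-tagged in E. coli BL21(DE3) Rosetta2, tag removed by 3C protease, then gel filtration), 1 μM final. Incubated with probe at 0, 0.1, 0.5, 1, 2, 5 or 10 μM for 1 h at 37 °C in 50 mM Tris-HCl, 150 mM NaCl, 2 mM TCEP, pH 7.5. Stopped with LDS sample buffer, run on SDS-PAGE, read by fluorescence scan, then Coomassie stain.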

[12] = biological target: T1, Parkinson disease protein 7 (Homo sapiens); assay: Binding affinity to N-terminal GST-tagged human recombinant PARK7 expressed in Escherichia coli BL21(DE3)Rosetta2 cells at 1 uM measured after 1 hr by coomassie staining based analysis; method in brief: as §2
[13] = biological target: T1, Parkinson disease protein 7 (Homo sapiens); assay: Binding affinity to PARK7 in UCHL1 knockdown human HEK293T cells at 1 uM incubated for 1 hr by fluorescence scanning based analysis; format: cell-based
Method in brief: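 HEK293T cells were siRNA-transfected with Dharmafect 1 and cultured 3 days, then lysed in Triton X-100/TCEP Tris buffer (pH 7.5) with protease inhibitors. Lysate labelled with probe at 1 μM final for 1 h at 37 °C. Read by SDS-PAGE Cy5 fluorescence scan (635/655 nm), then immunoblot for UCHL1/PARK7 with actin as loading control.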

[14] = biological target: T1, Parkinson disease protein 7 (Homo sapiens); assay: Binding affinity to PARK7 in human HEK293T cells at 1 uM incubated for 1 hr by fluorescence scanning based analysis; format: cell-based
[15] = biological target: T1, Parkinson disease protein 7 (Homo sapiens); assay: Binding affinity to PARK7 in human HEK293T cells at 0.5 to 1 uM incubated for 1 hr by western blot analysis; format: cell-based; conditions: dose 0.5-1 µM
[16] = biological target: T1, Parkinson disease protein 7 (Homo sapiens); assay: Binding affinity to N-terminal GST-tagged human recombinant PARK7 expressed in Escherichia coli BL21(DE3)Rosetta2 cells at 2 uM measured after 1 hr by coomassie staining based analysis; method in brief: as §2
[17] = biological target: T1, Parkinson disease protein 7 (Homo sapiens); assay: Binding affinity to N-terminal GST-tagged human recombinant PARK7 expressed in Escherichia coli BL21(DE3)Rosetta2 cells at 2 uM measured after 1 hr by fluorescence scanning analysis; method in brief: as §2
[18] = biological target: T1, Parkinson disease protein 7 (Homo sapiens); assay: Binding affinity to PARK7 in human HEK293T cells at 0.5 uM incubated for 1 hr by fluorescence scanning based analysis; format: cell-based
[19] = biological target: T1, Parkinson disease protein 7 (Homo sapiens); assay: Binding affinity to N-terminal GST-tagged human recombinant PARK7 expressed in Escherichia coli BL21(DE3)Rosetta2 cells at 5 uM measured after 1 hr by fluorescence scanning analysis; method in brief: as §2
[20] = biological target: T1, Parkinson disease protein 7 (Homo sapiens); assay: Binding affinity to N-terminal GST-tagged human recombinant PARK7 expressed in Escherichia coli BL21(DE3)Rosetta2 cells at 5 uM measured after 1 hr by coomassie staining based analysis; method in brief: as §2

O=c1ccc(NS(=O)(=O)c2cccc(S(=O)(=O)F)c2)c[nH]1
inhibition [1]: Active
inhibition [2]: Active
inhibition [3]: 100%

O=C(O)c1csc(C(=O)CCl)c1
inhibition [1]: Active
inhibition [2]: Active

N#CN1CC[C@@H](C(=O)Nc2nc3c(s2)CN(C(=O)CN=[N+]=[N-])CC3)C1
inhibition [4]: Active
inhibition [5]: Active
inhibition [6]: Dde
inhibition [7]: 100%
inhibition [8]: 100%

N#CN1CC[C@H](C(=O)Nc2nc3c(s2)CN(C(=O)CN=[N+]=[N-])CC3)C1
inhibition [9]: Active
inhibition [10]: Active

N#CN1CC[C@H](C(=O)Nc2nc3c(s2)CN(C(=O)Cc2ccncc2)CC3)C1
inhibition [9]: 100%
inhibition [8]: Active

N#CN1CC[C@@H](C(=O)Nc2nc3c(s2)CN(C(=O)Cn2cc(CCCNC(=O)c4ccc(-c5c6ccc(=N)cc-6oc6cc(N)ccc56)c(C(=O)O)c4)nn2)CC3)C1
Activity [11]: Active
Activity [12]: Active

N#CN1CC[C@H](C(=O)Nc2ncc(N3CCOCC3)s2)C1
inhibition [10]: Active

CN1C(=O)CC(C(=O)N2CCc3nc(NC(=O)[C@H]4CCN(C#N)C4)sc3C2)[C@@H]1c1cccnc1 (stereo partly drawn)
inhibition [9]: 100%
inhibition [8]: Active

CC[N+]1=C(/C=C/C=C/C=C2/N(CCCCCC(=O)NCCCc3cn(CC(=O)N4CCc5nc(NC(=O)[C@@H]6CCN(C#N)C6)sc5C4)nn3)c3ccc(S(=O)(=O)O)cc3C2(C)C)C(C)(C)c2cc(S(=O)(=O)[O-])ccc21
Activity [13]: Active
Activity [14]: Active
Activity [11]: Active
Activity [15]: Active
Activity [16]: Active
Activity [17]: Active
Activity [12]: Active
Activity [18]: Active

CC1=CC(C)=[N+]2C1=C(CCCCc1cn(CC(=O)N3CCc4nc(NC(=O)[C@@H]5CCN(C#N)C5)sc4C3)nn1)c1c(C)cc(C)n1[B-]2(F)F
Activity [19]: Active
Activity [20]: Active

CCC(C)c1ccc(NC(=O)CCl)cc1 (stereo not drawn)
inhibition [1]: Active
inhibition [2]: Active

N#CN1CC[C@H](C(=O)Nc2nc3c(s2)CN(C(=O)CCCCBr)CC3)C1
inhibition [9]: 100%
inhibition [8]: Active
